# Neddylation inh: blocks human cullin neddylation | AID 651699 | inhibition, % at 25 µM | TR-FRET cullin neddylation, biochemical | P61081+Q13564 | 0.58% of 360,000 active; in the data active = inhibition above about 36%
# Target sequence (P61081 whole entry, looked up): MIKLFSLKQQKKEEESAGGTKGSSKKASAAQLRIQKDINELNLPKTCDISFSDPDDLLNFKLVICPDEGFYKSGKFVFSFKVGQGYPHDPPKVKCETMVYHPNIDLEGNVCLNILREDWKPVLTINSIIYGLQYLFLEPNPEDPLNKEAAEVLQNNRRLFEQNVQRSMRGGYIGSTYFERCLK
# Target sequence (Q13564 whole entry, looked up): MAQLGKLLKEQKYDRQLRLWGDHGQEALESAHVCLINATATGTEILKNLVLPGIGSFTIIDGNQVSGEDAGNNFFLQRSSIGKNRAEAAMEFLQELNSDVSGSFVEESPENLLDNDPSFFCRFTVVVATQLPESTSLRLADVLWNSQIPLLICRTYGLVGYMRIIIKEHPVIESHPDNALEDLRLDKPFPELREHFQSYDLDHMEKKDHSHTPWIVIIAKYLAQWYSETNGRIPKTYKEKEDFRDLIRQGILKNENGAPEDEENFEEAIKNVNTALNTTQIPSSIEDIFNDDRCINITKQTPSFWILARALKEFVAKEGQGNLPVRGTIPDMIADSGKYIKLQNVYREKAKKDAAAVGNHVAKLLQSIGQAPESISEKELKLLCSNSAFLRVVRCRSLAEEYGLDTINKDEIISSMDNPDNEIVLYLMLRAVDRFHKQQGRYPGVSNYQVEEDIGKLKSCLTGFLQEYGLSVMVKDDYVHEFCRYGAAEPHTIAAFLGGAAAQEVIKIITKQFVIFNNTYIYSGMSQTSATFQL
# Tn7 DDE FP: disrupts Tn7 cyclic peptide binding to fibrin D-Dimer-E complex; P02675; FP displacement of FITC-Tn7 peptide from fibrin DD(E); 0% = median of compound wells per plate; inhibition, % at 8.3 µM; 0.13% of 370,000 active;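 active = inhibition above the mean of compounds falling within the control limits plus 3 SD of them, cut at about 14% in these data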;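 note: 0% = plate median of compound wells and 100% = 10 µM Aha-Tn7 peptide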
#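 Test system: human clot-derived fibrin DD(E) complex / Quantity: 2 µM final DD(E) protein / Incubation: 10 min plus 3 h, room temperature / Measured by: fluorescence polarization / Benchmarks: high control of 10 µM Aha-Tn7 peptide / Replicates: singlicate testing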
# Tn6 DDE FP: DD(E)-Tn6 binding inhibition, primary FP screen; AID 720509; inhibition, % at 8.3 µM; 0.21% of 370,000 active; Fibrin DD(E) TRITC-Tn6 fluorescence polarization displacement; P02675;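 active = inhibition above a per-campaign cutoff: mean of compounds within control limits plus 3 SD, cut at about 15% in these data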;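 note: 0% = median of all compound wells on the plate and 100% = blocking peptide control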
# PKA-R2B act: PKA-R2B complex activation; P22694+P31323; PKA-R2B holoenzyme dissociation, Cy5-IP20 fluorescence polarization; R2B truncated from residue 108, S112A mutant; 0% DMSO only, 100% 113 µM cGMP; activation, % at 11.4 µM; 0.079% of 340,000 active; AID 504700;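 active = activation above a cutoff set at the mean over all compounds plus 3 SD, cut at about 18% in these data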;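 note: higher means more holoenzyme dissociation and a rise in polarization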
# PKA-R1A act: PKA-R1A complex activation; activation, % at 11.4 µM; P00514+P68181; 0.083% of 340,000 active; PKA-R1A dissociation, Cy5-IP20 fluorescence polarization; scaled: DMSO 0%, 113 µM cGMP 100%;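 active = percent activation above the mean of all tested compounds plus 3 SD, cut at about 19% in these data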;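 note: higher means more PKAc released from R1A so a rise in polarization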
# R2B FP artifact: counter-screen for PKA-R2B activators: fluorescence polarization artifacts; shares compounds with PKA-R2B act; FP artifact counterscreen; activation, % at 11.4 µM; 6% of 270 active; AID 504796; in the data active = activation above about 20%;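 note: Cy5 labelled IP20 peptide probe with compound but no PKA protein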
# PKA-R2B act conf: confirmation of human PKA-R2B complex activators; AID 504797; activation, % at 11.4 µM; shares compounds with PKA-R2B act; fluorescence polarization, activation; 9% of 270 active; in the data active = activation above about 19%
# Starred values were filed as active, the others as inactive; · = not tested or not shown. Compounds with a hit are over-represented: about 1% of the library has one in this group of screens.
SMILES,Neddylation inh,Tn7 DDE FP,Tn6 DDE FP,PKA-R2B act,PKA-R1A act,R2B FP artifact,PKA-R2B act conf
O=C(c1cccc(Br)c1)N1CCC(Oc2cccnc2)CC1,·,-4,0,·,·,·,·
OCC[C@@H]1C[C@@H](O)[C@H](O)[C@@]2(Cc3ccccc3CCO2)O1,3,-1,11,21*,-11,1,0
CN(C)c1ccc(N=Nc2ccc(S(=O)(=O)O)cc2)c2ccccc12,-16,4,-1,30*,-8,-2,11
Cc1onc(-c2ccccc2)c1C(=O)Nc1ccc(Br)cc1Cl,-5,-6,-4,19*,2,6,0
CC(=O)NS(=O)(=O)c1ccc(N=NN2CCOCC2)cc1,0,-2,-2,23*,3,1,9
CC(C)(C)C(=O)N1CCC[C@]2(CC[C@H](CCC#N)O2)C1,·,-3,-4,·,·,·,·
N#Cc1ccc(C(=O)Oc2coc(CSc3ncccn3)cc2=O)cc1,·,7,5,·,·,·,·
COc1cccc(CNC(=O)CCSCc2ccccc2F)c1,-7,2,1,20*,5,-2,-1
COc1ccccc1-c1cc(C(=O)NCCN2CCOCC2)no1,15,3,4,-11,5,·,·
Oc1ccc(Cl)cc1N=Nc1ccccc1,-10,3,6,4,-7,·,·
COc1ccc(/C=C(\C#N)C(=O)NCC2CCCO2)cc1OC (stereo unspecified),-4,3,1,-12,-10,·,·
CC1=NN(c2nc(-c3ccc(Cl)cc3)cs2)C(=O)C1,-39,-10,-7,20*,6,0,4
C=CCn1c(SCc2cc(C(C)=O)ccc2OCC)nc2ccccc2c1=O,-124,6,5,19*,6,0,-1
CCOC(=O)C(=O)N(Nc1ccc(C)cc1)c1ccc(C)cc1,4,-9,0,-2,-5,·,·
Cn1nc(C(F)(F)F)c(C(=O)Nc2ccc(F)cc2)c1Cl,4,1,8,20*,-1,-2,2
O=C(O)CC(Cc1ccc(Cl)cc1)C(=O)Nc1ccc([N+](=O)[O-])cc1 (stereo unspecified),-11,6,8,19*,3,-4,-1
CC(=O)N1CCCC(C(=O)c2ccc3c4c(cccc24)CC3)C1 (stereo unspecified),·,3,-1,25*,1,2,0
COCCn1c(SCC(=O)NCCc2ccccc2)nc2c([nH]c3ccccc32)c1=O,20,·,·,20*,-6,3,0
O=C(NCc1ccccc1)OC1CC2CC1[C@H]1CCCCN1C2 (stereo partly specified),·,7,-6,·,·,·,·
COC(=O)c1cc2c(c3c4cc(F)ccc4n(S(=O)(=O)c4ccccc4)c13)C(=O)N(C)C2,·,-2,3,·,·,·,·
COCCN(C(=O)COC(=O)/C=C/c1cccs1)c1c(N)n(Cc2ccccc2)c(=O)[nH]c1=O,3,-4,-8,23*,6,2,2
CCOc1ccc(N(C(=O)c2snc(C(N)=O)c2N)C(C(=O)NCC2CCCO2)c2ccc(C)o2)cc1 (stereo unspecified),8,2,0,-8,-6,·,·
O=C(O)c1cccc(NC2=C(Cl)C(=O)c3ccccc3C2=O)c1,-20,-1,-9,22*,9,1,0
COc1ccc(-c2cc(C(=O)Nc3cc(OC)c(OC)c(OC)c3)no2)cc1OC,24,·,·,1,-8,·,·
COc1ccc(C(=O)NC2(C(F)(F)F)N=C3SCCN3C2=O)cc1 (stereo unspecified),5,-3,-2,19*,-1,0,-3
SMILES,Neddylation inh,Tn7 DDE FP,Tn6 DDE FP,PKA-R2B act,PKA-R1A act,R2B FP artifact,PKA-R2B act conf
COc1ccc(S(=O)(=O)N[C@H](C(=O)O)C(C)C)cc1,0,-1,-1,19*,10,4,4
CCNC(=S)NNc1nc(N2CCOCC2)nc(N2CCOCC2)n1,1,1,-4,19*,-10,1,1
CN(C)S(=O)(=O)c1ccc(S(=O)(=O)NCc2cccs2)cc1,6,-4,3,25*,-2,0,-1
COC(=O)C1=C(C)N(CC(C)C)C(=S)NC1c1ccc(Cl)cc1 (stereo unspecified),·,-4,-16,·,·,·,·
CCC1NC(=O)c2cc(S(N)(=O)=O)c(Cl)cc2N1 (stereo unspecified),32,-8,-2,21*,10,4,2
CCOC(=O)CC[C@@H]1CC[C@]2(CCCN(C(=O)c3ccccc3)C2)O1,·,-7,-2,·,·,·,·
CCCC(c1nnnn1CC(=O)OCC)N(Cc1cc2c(C)cc(C)cc2[nH]c1=O)C1CCCC1 (stereo unspecified),14,0,-1,19*,7,4,-1
Cc1ccc(S(=O)(=O)NCC2CCN(C(=O)C(=O)c3cccs3)CC2)cc1,·,-2,3,·,·,·,·
Cc1cc(NC(=O)CSc2ccc(-c3nc4cc(C)c(C)cc4[nH]3)cn2)no1,15,·,·,9,7,·,·
Cn1cnc(S(=O)(=O)Nc2cc(C(F)(F)F)ccc2N2CCOCC2)c1,2,1,1,20*,-4,1,-1
COc1ccc2nc(NN=Cc3cccc(C)n3)cc(C)c2c1,·,-5,2,·,·,·,·
CCCC1CCC2(CC1)CCC2OC(=S)NCc1ccc(Cl)cc1 (stereo unspecified),·,9,4,·,·,·,·
CCCCc1c(-c2ccccc2OC)ncn1Cc1cc(F)ccc1F,·,-2,1,·,·,·,·
CN(C)S(=O)(=O)c1cccc(-c2cn3ccccc3n2)c1,30,-8,5,19*,4,5,4
CN1[C@@H](Cc2ccccc2)COc2cccc(N3CCSCC3)c2S1(=O)=O,·,3,-5,·,·,·,·
Cc1ccc(NC(=O)C2CC3CCC2C3)cc1 (stereo unspecified),·,-4,-6,·,·,·,·
C=CCNC(=O)c1ccc(-c2nc3ccccc3nc2-c2ccccc2)cc1,8,-9,5,22*,2,-1,4
O=C(COC(=O)c1ccccc1O)NC1CCCc2ccccc21 (stereo unspecified),-25,0,-6,21*,1,2,5
O=C1NCCCN1C1OC(CO)C(O)C1O (stereo unspecified),0,-1,2,22*,11,6,6
CC(NC(=O)c1c(N)[nH]c(C(=O)c2ccc(Cl)cc2)c1-c1ccc(Br)cc1)c1cccc2ccccc12 (stereo unspecified),·,5,-2,·,·,·,·
CCOc1cc(/C=N/n2c(C)nc3ccccc3c2=O)ccc1O,-1,-2,-10,20*,-10,2,3

# Bioassay records deposited in PubChem BioAssay by several laboratories.
